Test results reported in ChEMBL document CHEMBL1146768, “Orally active factor Xa inhibitors: 4,5,6,7-tetrahydrothiazolo[5,4-c]pyridine derivatives” (Bioorg Med Chem Lett, 2004).

How the values were obtained:
[1] = target: Prothrombin (Homo sapiens, UniProt P00734); assay: In vitro inhibitory activity against human thrombin
[2] = test system: Rattus norvegicus; assay: Ex vivo anti-fXa activity at 1 hr after oral administration of 30 mg/kg to rats perorally; assay type: functional
Outline: (§1)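 Male Wistar rats, fasted overnight, dosed by stomach tube with compound in 0.5% (w/v) methylcellulose; controls got vehicle alone. Blood drawn into trisodium citrate under halothane anaesthesia at set times, and platelet-poor plasma prepared.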

[3] = test system: Rattus norvegicus; assay: Ex vivo anti-fXa activity at 3 hr after oral administration of 30 mg/kg to rats perorally; assay type: functional; outline: as §1
[4] = test system: Rattus norvegicus; assay: Ex vivo anti-coagulant activity at 3 hr after oral administration of 30 mg/kg to rats perorally; assay type: functional
[5] = test system: Rattus norvegicus; assay: Ex vivo anti-coagulant activity at 1 hr after oral administration of 30 mg/kg to rats perorally; assay type: functional
[6] = test system: Rattus norvegicus; assay: Ex vivo anti-coagulant activity at 6 hr after oral administration of 30 mg/kg to rats perorally; assay type: functional
[7] = test system: Rattus norvegicus; assay: Ex vivo anti-fXa activity at 6 hr after oral administration of 30 mg/kg to rats perorally; assay type: functional; outline: as §1
[8] = species: Homo sapiens; assay: Anti-coagulant activity in human plasma were evaluated with the plasma clotting time doubling concentration; assay type: functional, cell-free
[9] = target: Coagulation factor X (Homo sapiens, UniProt P00742); assay: In vitro inhibitory activity against human Coagulation factor X
Sequence of Coagulation factor X (P00742 41-179 limits assumed): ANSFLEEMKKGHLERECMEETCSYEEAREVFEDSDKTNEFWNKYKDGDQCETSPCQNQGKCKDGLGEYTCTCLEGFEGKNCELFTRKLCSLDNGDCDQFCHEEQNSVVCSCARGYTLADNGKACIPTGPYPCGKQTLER
Sequence of Coagulation factor X (P00742 235-488 limits assumed): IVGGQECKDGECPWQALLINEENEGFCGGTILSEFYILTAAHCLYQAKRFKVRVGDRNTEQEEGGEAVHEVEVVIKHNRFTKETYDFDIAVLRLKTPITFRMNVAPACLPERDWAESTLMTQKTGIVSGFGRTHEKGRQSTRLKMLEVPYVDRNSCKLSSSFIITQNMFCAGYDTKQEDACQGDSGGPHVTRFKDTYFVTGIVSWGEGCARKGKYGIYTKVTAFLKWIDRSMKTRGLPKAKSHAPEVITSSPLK

Row | Compound | IC50 [1] | IC50 [9] | Anti-fXa activity [2] | Anti-fXa activity [3] | Prolongation effect [4] | Prolongation effect [5] | Prolongation effect [6] | Anti-fXa activity [7] | Concentration [8]
1 | CN1CCc2nc(C(=O)N3CCN(S(=O)(=O)c4ccc5cc(Cl)ccc5c4)CC3C(=O)N(C)C)sc2C1 (stereo not given) | 6000 nM | 130 nM |  |  |  |  |  |  | 7 µM
2 | O=C(c1nc2c(s1)CNCC2)N1CCN(S(=O)(=O)c2ccc3cc(Cl)ccc3c2)CC1 | 2900 nM | 60 nM |  |  |  |  |  |  | 11.2 µM
3 | CNC(=O)C1CN(S(=O)(=O)c2ccc3cc(Cl)ccc3c2)CCN1C(=O)c1nc2c(s1)CN(C)CC2 (stereo not given) | 1350 nM | 27 nM | 89.5% | 73.7% | 1.14 | 1.35 | 1.04 | 23.5% | 3 µM
4 | C[N+]1(C)CCc2nc(C(=O)N3CCN(S(=O)(=O)c4ccc5cc(Cl)ccc5c4)CC3)sc2C1 | 3200 nM | 7.8 nM |  |  |  |  |  |  | 0.8 µM
5 | CN1CCc2nc(C(=O)N3CCN(S(=O)(=O)c4ccc5cc(Cl)ccc5c4)CC3C(=O)NCc3ccccc3)sc2C1 (stereo not given) | 1300 nM | 640 nM |  |  |  |  |  |  | 

These reach a lower IC50 [1]. Values come first.

Row | IC50 [1] | IC50 [9] | Compound | Anti-fXa activity [2] | Anti-fXa activity [3] | Prolongation effect [4] | Prolongation effect [5] | Prolongation effect [6] | Anti-fXa activity [7] | Concentration [8]
6 | 1000 nM |  | CN1CCc2nc(C(=O)N3CCN(S(=O)(=O)c4ccc5cc(Cl)ccc5c4)CC3C(N)=O)sc2C1 (stereo not given) | 67.4% | 55.8% | 1.09 | 1.13 | 1.05 | 24.7% | 4.4 µM
7 | 1000 nM | 25 nM | CN1CCc2nc(C(=O)N3CCN(S(=O)(=O)c4ccc5cc(Cl)ccc5c4)CC3C(=O)NCC(=O)N3CCOCC3)sc2C1 (stereo not given) |  |  |  |  |  |  | 2.1 µM
8 | 880 nM | 23 nM | CN1CCc2nc(C(=O)N3CCN(S(=O)(=O)c4ccc5cc(Cl)ccc5c4)CC3C(=O)NCC(N)=O)sc2C1 (stereo not given) |  |  |  |  |  |  | 3.8 µM
9 | 820 nM | 45 nM | CC(C)NC(=O)C1CN(S(=O)(=O)c2ccc3cc(Cl)ccc3c2)CCN1C(=O)c1nc2c(s1)CN(C)CC2 (stereo not given) |  |  |  |  |  |  | 8.8 µM
10 | 560 nM | 22 nM | CN1CCc2nc(C(=O)N3CCN(S(=O)(=O)c4ccc5cc(Cl)ccc5c4)CC3)sc2C1 |  |  |  |  |  |  | 6 µM
